For experiment [1], the system named is Mus musculus. Briefly: Percent blood glucose level in mice 4 hours after peroral administration of compound (100 mg/kg). Format: functional. An outline of the steps:
(§1)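 Viable yellow obese diabetic mice, six per group, gavaged with 100 mg/kg in saline-2% Emulphor; six vehicle-gavaged controls. Tail blood taken before dosing and at 2 and 4 h. Glucose measured by glucose oxidase method on an autoanalyzer. Values expressed as percent of zero time, mean ±SE of six mice. Significance versus controls by Student's t test, p < 0.05.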

Experiment [2] concerns Mus musculus. In words: Percent blood glucose level in mice 2 hours after peroral administration of compound (100 mg/kg). The experiment is classed as functional. An outline of the steps:
as §1

SMILES strings stand for the structures.

The record followed here is ChEMBL document CHEMBL1124352, “Oral hypoglycemic agents. Discovery and structure-activity relationships of phenacylimidazolium halides” (1989).

As to `Cc1cc[n+](CC(=O)c2ccccc2)cc1.[Br-]`, the Blood glucose is 103% in the experiment with Mus musculus [1] and 105% in the experiment on Mus musculus [2].
Turning to `Cn1cc[n+](CC(=O)c2ccc(C#N)cc2)c1.[Br-]`, the figures for the Blood glucose in the experiment on Mus musculus [1] and in the experiment with Mus musculus [2] were 106% and 105%, respectively.
For the compound `Cn1cc[n+](CC(=O)c2cccc(C(F)(F)F)c2)c1.[I-]`, the Blood glucose is 97% in the experiment with Mus musculus [1] and 95% with Mus musculus [2].
`Cc1ccc(C(=O)Cn2ccc[n+]2C)cc1.[Br-]`: the figures for the Blood glucose with Mus musculus [1] and with Mus musculus [2] were 82% and 83%, respectively.
With `Cn1cc[n+](C(C)(C)C(=O)c2ccccc2)c1.[Br-]`, the Blood glucose in the experiment with Mus musculus [1] stood at 113%; in the experiment on Mus musculus [2] it was 104%.
Turning to `Cc1n(C)cc[n+]1CC(=O)c1ccccc1.[Cl-]`, the Blood glucose in the experiment with Mus musculus [1] is reported as 81%; in the experiment with Mus musculus [2], 90%.
Turning to `COc1ccc(C(=O)C[n+]2ccn(C)c2)cc1.[Br-]`, the results for the Blood glucose in the experiment with Mus musculus [1] and in the experiment on Mus musculus [2] were 77% and 70%, respectively.
In the same order, the values of `Cn1cc[n+](CC(=O)c2ccco2)c1.[Br-]` are 92% and 72%.
Take `COc1cccc(C(=O)Cn2ccn(C)c2=O)c1`: the Blood glucose in the experiment with Mus musculus [1] is given as 103%; with Mus musculus [2] it was 101%.
Consider `COc1ccc(C(=O)C[n+]2ccn(C)c2)cc1OC.[Br-]`, for which the values for the Blood glucose in the experiment on Mus musculus [1] and in the experiment on Mus musculus [2] were 81% and 86%, respectively.
On to `CC(=O)C[n+]1ccn(-c2ccccc2)c1.[Cl-]`, for which the figures for the Blood glucose with Mus musculus [1] and in the experiment on Mus musculus [2] were 109% and 105%, respectively.
On to `COc1cccc(C(=O)C[n+]2ccsc2)c1.[Br-]`, for which the results for the Blood glucose in the experiment with Mus musculus [1] and in the experiment with Mus musculus [2] were 123% and 105%, respectively.
In the same order, the values of `CCCn1cc[n+](CC(=O)c2ccccc2)c1.[Cl-]` are 79% and 79%.
Turning to `Cn1cc[n+](CC(=O)c2ccccc2F)c1.[Br-]`, the Blood glucose in the experiment with Mus musculus [1] came out at 99%; in the experiment with Mus musculus [2] it was 91%.
As to `Cc1ccc(C(=O)C[n+]2cn(C)c(-c3ccccc3)c2-c2ccccc2)cc1.[Br-]`, the results for the Blood glucose with Mus musculus [1] and in the experiment on Mus musculus [2] were 105% and 102%, respectively.
On to `Cn1cc[n+](CC(=O)c2ccc(C(N)=O)cc2)c1.[Br-]`, for which the Blood glucose is listed as 95% in the experiment with Mus musculus [1] and 100% in the experiment with Mus musculus [2].
The corresponding values for `Cc1ccc(C(=O)C[n+]2ccncc2)cc1.[Br-]` are 112% and 122%.
For the compound `Cc1ccc(C(=O)C[n+]2cc3ccccc3cn2)cc1.[Br-]`, the Blood glucose was found to be 108% in the experiment on Mus musculus [1] and 115% in the experiment with Mus musculus [2].
On to `CCOc1cccc(C(=O)C[n+]2ccn(C)c2)c1.[Br-]`, for which the Blood glucose in the experiment on Mus musculus [1] is 64%; with Mus musculus [2], 63%.
As to `COc1cccc(C(=O)C[n+]2ccn(C(C)C)c2)c1.[Br-]`, the Blood glucose in the experiment on Mus musculus [1] was found to be 83%; in the experiment with Mus musculus [2], 79%.
The corresponding values for `C[n+]1ccn(CC(=O)c2ccccc2)c1.[Br-]` are 71% and 74%.
As to `COc1cccc(C(=O)C[N+]2=CN(C)CC2)c1.[Br-]`, the values for the Blood glucose in the experiment on Mus musculus [1] and in the experiment on Mus musculus [2] were 97% and 81%, respectively.
Turning to `Cn1cc[n+](C(C(=O)c2ccccc2)c2ccccc2)c1.[Cl-]` (stereo not drawn), the results for the Blood glucose in the experiment with Mus musculus [1] and in the experiment on Mus musculus [2] were 83% and 94%, respectively.
With `Br.O=C(Cn1ccnc1)c1ccccc1`, the Blood glucose in the experiment on Mus musculus [1] is on record as 90%; in the experiment on Mus musculus [2] it was 103%.
As to `Cc1ccc(C(=O)C[n+]2ccn(C)c2)cc1.[Br-]`, the Blood glucose with Mus musculus [1] is listed as 53%; in the experiment on Mus musculus [2], 57%.
`COc1cc(OC)cc(C(=O)C[n+]2ccoc2)c1.[Br-]`: the Blood glucose with Mus musculus [1] turned out to be 97%; in the experiment on Mus musculus [2], 95%.
Consider `Cc1ccccc1C(=O)C[n+]1ccn(C)c1.[Br-]`, for which the Blood glucose came to 87% in the experiment on Mus musculus [1] and 80% in the experiment on Mus musculus [2].
Turning to `Cn1cc[n+](CC(=O)c2cccc3ccccc23)c1.[Br-]`, the Blood glucose in the experiment with Mus musculus [1] was found to be 110%; in the experiment on Mus musculus [2], 90%.
For `CC(=O)Nc1cccc(C(=O)C[n+]2ccn(C)c2)c1.[Br-]`, the Blood glucose in the experiment on Mus musculus [1] stood at 109%; with Mus musculus [2] it was 100%.
As to `Cc1ccc(C(=O)C[n+]2ccn(C)c2)c(C)c1.[Br-]`, the Blood glucose in the experiment on Mus musculus [1] was found to be 79%; with Mus musculus [2] it was 62%.
As to `Cn1cc[n+](CC(=O)c2ccc3ccccc3c2)c1.[Br-]`, the Blood glucose is recorded as 99% in the experiment on Mus musculus [1] and 89% in the experiment on Mus musculus [2].
Consider `Cn1cc[n+](CC(=O)c2ccc(-c3ccccc3)cc2)c1.[Br-]`, for which the Blood glucose with Mus musculus [1] and in the experiment with Mus musculus [2] was 103% throughout.
With `Cc1cc(C)c(C(=O)C[n+]2ccn(C)c2)c(C)c1.[Br-]`, the figures for the Blood glucose in the experiment with Mus musculus [1] and with Mus musculus [2] were 97% and 94%, respectively.
In the same order, the values of `COc1cccc(C(O)C[n+]2ccn(C)c2)c1.[I-]` (stereo not drawn) are 103% and 106%.
In the same order, the values of `CO/N=C(/C[n+]1ccn(C)c1)c1ccc(C)cc1.[I-]` are 81% and 86%.
Turning to `COC(=O)Cn1cc[n+](CC(=O)c2ccccc2)c1.[Br-]`, the Blood glucose is 84% with Mus musculus [1] and 89% in the experiment on Mus musculus [2].
With `Cn1cc[n+](CC(=O)c2cccc(Cl)c2)c1.[Br-]`, the Blood glucose in the experiment on Mus musculus [1] came out at 112%; in the experiment on Mus musculus [2], 107%.
As to `Cn1cc[n+](CC(=O)c2ccc(Cl)cc2)c1.[Br-]`, the Blood glucose with Mus musculus [1] was determined as 93%; with Mus musculus [2] it was 94%.
With `COc1cccc(C(=O)C[n+]2ccn(C)c2SC(C)C)c1.[Br-]`, the values for the Blood glucose in the experiment with Mus musculus [1] and in the experiment on Mus musculus [2] were 121% and 101%, respectively.
In the same order, the values of `CC(C(=O)c1ccccc1)[n+]1ccn(C)c1.[Br-]` (stereo not drawn) are 61% and 70%.
In the case of `COc1cccc(C(=O)C[n+]2ccn(C)c2)c1OC.[Br-]`, the Blood glucose is 88% with Mus musculus [1] and 83% in the experiment with Mus musculus [2].
The corresponding values for `COc1cc(OC)cc(C(=O)C[n+]2ccn(C)c2)c1.[Br-]` are 69% and 83%.
For `Cc1cccc(C(=O)C[n+]2ccn(C)c2)c1.[Br-]`, the Blood glucose is reported as 73% in the experiment on Mus musculus [1] and 78% in the experiment on Mus musculus [2].
In the case of `Cc1ccc(C(=O)C[n+]2ccccn2)cc1.[Br-]`, the results for the Blood glucose with Mus musculus [1] and in the experiment on Mus musculus [2] were 111% and 105%, respectively.
For the compound `COc1cccc(C(=O)Cn2ccnc2)c1`, the Blood glucose in the experiment on Mus musculus [1] came out at 121%; with Mus musculus [2], 110%.
Turning to `Cn1cc[n+](CC(=O)c2ccc(O)c(O)c2)c1.[Cl-]`, the figures for the Blood glucose with Mus musculus [1] and in the experiment on Mus musculus [2] were 107% and 108%, respectively.
In the same order, the values of `Cn1cc[n+](CC(=O)c2ccc(Cl)c(Cl)c2)c1.[Br-]` are 79% and 94%.
As for `COc1ccccc1C(=O)C[n+]1ccn(C)c1.[Br-]`, the values for the Blood glucose in the experiment with Mus musculus [1] and in the experiment on Mus musculus [2] were 97% and 90%, respectively.
For the compound `COc1cccc(C(=O)C[n+]2ccn(C)c2)c1.[Br-]`, the results for the Blood glucose with Mus musculus [1] and in the experiment with Mus musculus [2] were 72% and 58%, respectively.
On to `Cc1ccc(S(=O)(=O)[O-])cc1.Cn1cc[n+](CC(=O)c2cccc(O)c2)c1`, for which the Blood glucose worked out at 87% with Mus musculus [1] and 93% in the experiment with Mus musculus [2].
For `CCCOc1cccc(C(=O)C[n+]2ccn(C)c2)c1.[Br-]`, the Blood glucose in the experiment with Mus musculus [1] turned out to be 72%; in the experiment on Mus musculus [2], 63%.
For the compound `Cc1ccc(C(=O)C[n+]2ccn(C)c2)cc1C.[Br-]`, the Blood glucose in the experiment with Mus musculus [1] was determined as 95%; in the experiment with Mus musculus [2] it was 83%.
Regarding `COc1cccc(C(=O)Cn2ccn(C)c2=S)c1`, the Blood glucose stood at 80% in the experiment with Mus musculus [1] and 99% in the experiment on Mus musculus [2].
For the compound `COc1cccc(C(=O)C[n+]2ccn(-c3ccccc3)c2)c1.[Br-]`, the Blood glucose in the experiment on Mus musculus [1] is 91%; in the experiment on Mus musculus [2] it was 96%.
Regarding `COc1cccc(C(=O)CC[n+]2ccn(C)c2)c1.[I-]`, the Blood glucose in the experiment on Mus musculus [1] is recorded as 94%; with Mus musculus [2], 91%.
Turning to `Cc1ccc(C(=O)C[n+]2csc3ccccc32)cc1.[Br-]`, the Blood glucose with Mus musculus [1] is 108%; in the experiment on Mus musculus [2], 106%.
The corresponding values for `CCOc1ccc(C(=O)C[n+]2ccn(C)c2)cc1.[Br-]` are 104% and 103%.
In the same order, the values of `CCc1ccc(C(=O)C[n+]2ccn(C)c2)cc1.[Br-]` are 88% and 77%.
Take `COc1ccc(OC)c(C(=O)C[n+]2ccn(C)c2)c1.[Br-]`: the results for the Blood glucose in the experiment with Mus musculus [1] and in the experiment on Mus musculus [2] were 86% and 78%, respectively.
